The source of these data is ChEMBL document CHEMBL1138795, “Inhibition of nucleoside transport by new analogues of 4-nitrobenzylthioinosine: replacement of the ribose moiety by substituted benzyl groups” (J Med Chem, 2004).

For the first assay, the target named is T1, Equilibrative nucleoside transporter 1 (Homo sapiens, UniProt Q99808).
T1 sequence (Q99808 whole entry): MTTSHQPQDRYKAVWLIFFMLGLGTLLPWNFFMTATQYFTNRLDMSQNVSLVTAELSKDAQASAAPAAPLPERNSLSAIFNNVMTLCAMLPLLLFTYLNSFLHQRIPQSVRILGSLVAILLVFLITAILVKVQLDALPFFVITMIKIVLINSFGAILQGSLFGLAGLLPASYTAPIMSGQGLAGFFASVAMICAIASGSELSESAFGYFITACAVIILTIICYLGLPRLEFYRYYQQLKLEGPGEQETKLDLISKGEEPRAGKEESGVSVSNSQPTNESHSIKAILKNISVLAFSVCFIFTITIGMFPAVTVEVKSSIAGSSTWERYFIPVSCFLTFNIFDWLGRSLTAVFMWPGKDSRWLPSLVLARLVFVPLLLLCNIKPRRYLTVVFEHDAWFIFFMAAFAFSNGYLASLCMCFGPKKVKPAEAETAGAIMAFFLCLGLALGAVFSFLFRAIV
Put plainly: Inhibition of [3H]NBTI binding to nucleoside transport protein of human erythrocyte membrane. The essentials: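 Equilibrium displacement of [3H]NBTI (KD 0.59 nM) from human erythrocyte ghost membranes at 25 °C. Membranes prepared by hypotonic lysis in Tris-HCl/MgCl2 pH 8.0 and resuspended in 50 mM Tris-HCl pH 7.4. Compounds giving ≥50% inhibition at 10 μM were run over a concentration range. IC50 values were converted to Ki, n = 3, reported with SEM.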
Compound `O=[N+]([O-])c1ccc(CSc2ncnc3c2ncn3Cc2ccccc2-c2ccc(F)cc2)cc1` had an inhibition constant Ki of 93 nM. On the same count and under the same terms, as for `COc1ccccc1Cn1cnc2c(SCc3ccc([N+](=O)[O-])cc3)ncnc21`, the figure is 110 nM; as for `COc1ccc(Cn2cnc3c(SCc4ccc([N+](=O)[O-])cc4)ncnc32)cc1`, 563 nM. On the same count and under the same terms, the result for `O=[N+]([O-])c1ccc(CSc2ncnc3c2ncn3Cc2ccccc2-c2ccccc2F)cc1` reads 111 nM. On the same count and under the same terms, as for `Cc1ccccc1-c1ccccc1Cn1cnc2c(SCc3ccc([N+](=O)[O-])cc3)ncnc21`, the figure is 126 nM; as for `O=[N+]([O-])c1ccc(CSc2ncnc3c2ncn3Cc2ccc(F)cc2F)cc1`, 4880 nM; as for `COc1cccc(-c2ccccc2Cn2cnc3c(SCc4ccc([N+](=O)[O-])cc4)ncnc32)c1`, 221 nM. In turn, `O=[N+]([O-])c1ccc(CSc2ncnc3c2ncn3Cc2cc(F)cc(F)c2)cc1` registered an inhibitory constant (Ki) of 1540 nM. Against the preceding compound, the Ki is about 7-fold higher. The same measure, in the same setting: the result for `O=[N+]([O-])c1ccc(CSc2ncnc3c2ncn3Cc2ccccc2-c2ccc(C(F)(F)F)cc2)cc1` reads 39 nM; that for `O=[N+]([O-])c1ccc(CSc2ncnc3c2ncn3CCCc2ccccc2)cc1`, 488 nM. Still for that read-out and setting: the result for `O=[N+]([O-])c1ccc(CSc2ncnc3c2ncn3Cc2ccc(F)c(F)c2)cc1` reads 653 nM; that for `O=[N+]([O-])c1ccc(CSc2ncnc3c2ncn3Cc2cccc(F)c2)cc1`, 361 nM; that for `O=[N+]([O-])c1ccc(CSc2ncnc3c2ncn3Cc2ccccc2-c2ccccc2)cc1`, 281 nM. The compound `COc1ccccc1-c1ccccc1Cn1cnc2c(SCc3ccc([N+](=O)[O-])cc3)ncnc21` registered an inhibition constant (Ki) of 225 nM. This Ki and that of the compound before are within 1.5-fold of each other. Compound `CC(C)(C)OC(=O)Nc1ccccc1Cn1cnc2c(SCc3ccc([N+](=O)[O-])cc3)ncnc21` showed an inhibitory constant (Ki) of 422 nM. Compared with the last compound, the Ki is about 1.9-fold higher. The same measure, in the same setting: the result for `COc1cccc(Cn2cnc3c(SCc4ccc([N+](=O)[O-])cc4)ncnc32)c1` reads 264 nM; that for `Nc1ccccc1Cn1cnc2c(SCc3ccc([N+](=O)[O-])cc3)ncnc21`, 124 nM. On the same count and under the same terms, the result for `O=[N+]([O-])c1ccc(CSc2ncnc3c2ncn3Cc2ccccc2-c2ccccc2O)cc1` reads 196 nM; that for `O=[N+]([O-])c1ccc(CSc2ncnc3c2ncn3Cc2ccc(F)cc2)cc1`, 3340 nM; that for `O=[N+]([O-])c1ccc(CSc2ncnc3c2ncn3Cc2ccc(Cl)cc2)cc1`, 236 nM.

In the case of `O=[N+]([O-])c1ccc(CSc2ncnc3c2ncn3Cc2ccccc2-c2cccc(C(F)(F)F)c2)cc1`, the affinity, expressed as Ki, was 86 nM. Compared with the last compound, the Ki is about 2.7-fold lower. Compound `O=[N+]([O-])c1ccc(CSc2ncnc3c2ncn3Cc2ccccc2-c2cccc(O)c2)cc1` came in with a Ki of 196 nM.

`O=[N+]([O-])c1ccc(CSc2ncnc3c2ncn3Cc2ccccc2O)cc1` registered a Ki of 39 nM. Compared with the last compound, the Ki is about 5-fold lower.

`O=[N+]([O-])c1ccc(CSc2ncnc3c2ncn3CCc2ccccc2)cc1`: affinity was put at a Ki of 2200 nM. The same measure, in the same setting: as for `O=[N+]([O-])c1ccc(CSc2ncnc3c2ncn3Cc2ccc(I)cc2)cc1`, the figure is 130 nM; as for `O=[N+]([O-])c1ccc(CSc2ncnc3c2ncn3Cc2ccc([N+](=O)[O-])cc2)cc1`, 200 nM; as for `O=[N+]([O-])c1ccc(CSc2ncnc3c2ncn3Cc2cc(F)ccc2F)cc1`, 1640 nM. On the same count and under the same terms, as for `O=[N+]([O-])c1ccc(CSc2ncnc3c2ncn3Cc2ccccc2-c2ccsc2)cc1`, the figure is 89 nM; as for `O=[N+]([O-])c1ccc(CSc2ncnc3c2ncn3Cc2ccncc2)cc1`, 2170 nM.

`O=[N+]([O-])c1ccc(CSc2ncnc3c2ncn3Cc2cccnc2)cc1` came in with a Ki of 2710 nM. Still for that read-out and setting: as for `O=[N+]([O-])c1ccc(CSc2ncnc3c2ncn3Cc2ccccc2-c2cccs2)cc1`, the figure is 129 nM; as for `O=[N+]([O-])c1ccc(CSc2ncnc3c2ncn3Cc2cccc(O)c2)cc1`, 153 nM; as for `O=[N+]([O-])c1ccc(CSc2ncnc3c2ncn3Cc2ccccc2-c2ccc(O)cc2)cc1`, 154 nM. The same measure, in the same setting: the result for `O=[N+]([O-])c1ccc(CSc2ncnc3c2ncn3Cc2cccc(Cl)c2)cc1` reads 212 nM; that for `COc1ccc(-c2ccccc2Cn2cnc3c(SCc4ccc([N+](=O)[O-])cc4)ncnc32)cc1`, 104 nM; that for `Cc1ccc(Cn2cnc3c(SCc4ccc([N+](=O)[O-])cc4)ncnc32)cc1`, 711 nM.

Compound `O=[N+]([O-])c1ccc(CSc2ncnc3c2ncn3Cc2cccc(C(F)(F)F)c2)cc1` displayed a Ki of 2170 nM.

Another assay has as its target T2, Equilibrative nucleoside transporter 1 (Homo sapiens) (UniProt Q99808).
T2 sequence (whole entry): T1 sequence (Q99808 whole entry)
As to the kind of experiment: Displacement of [3H]NBTI from human erythrocyte membrane at 10 uM. In outline:
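Human erythrocyte ghost membranes (whole blood lysed in 10 mM MgCl2/10 mM Tris-HCl pH 8.0, repeated water washes, resuspended in 50 mM Tris-HCl pH 7.4, stored −80 °C) incubated to equilibrium at 25 °C with [3H]NBTI (KD 0.59 nM). Test compound at a single 10 μM concentration. Result expressed as percent displacement of specific radioligand binding.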
`O=[N+]([O-])c1ccc(CSc2ncnc3c2ncn3Cc2ccccc2Cl)cc1` registered a Binding activity of 44%. Consider `O=[N+]([O-])c1ccc(CSc2ncnc3c2ncn3Cc2c(Cl)cccc2Cl)cc1`, for which the Binding activity was found to be 6%. The compound `COc1cc(Cn2cnc3c(SCc4ccc([N+](=O)[O-])cc4)ncnc32)cc(OC)c1` returned a Binding activity of 47%.

As to `O=[N+]([O-])c1ccc(CSc2ncnc3c2ncn3Cc2cccc(F)c2F)cc1`, the Binding activity is 32%. The same measure, in the same setting: as for `O=[N+]([O-])c1ccc(CSc2ncnc3c2ncn3Cc2ccc(Cl)c(Cl)c2)cc1`, the figure is 34%. On the same count and under the same terms, the result for `O=[N+]([O-])c1ccc(CSc2ncnc3c2ncn3Cc2ccccn2)cc1` reads 42%. Same read-out and setting: as for `O=[N+]([O-])c1ccc(CSc2ncnc3c2ncn3Cc2ccc(OC(F)(F)F)cc2)cc1`, the figure is 24%; as for `O=[N+]([O-])c1ccc(CSc2ncnc3c2ncn3Cc2c(F)cccc2F)cc1`, 32%; as for `O=[N+]([O-])c1ccc(CSc2ncnc3c2ncn3Cc2ccccc2F)cc1`, 38%.
